Compounds with a hit are over-represented: about 3% of the library has one in this group of screens.
MITF act = activators of MITF-driven TRPM1 promoter activity in SK-MEL-5 cells | SK-MEL-5 TRPM1-promoter luciferase, 24 h; % of positive control, neutral wells = 0 | activation, % at 12.5 µM | hit rate 0.75% among 300,000;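 active = mean activation of at least 80% with every replicate also reaching 80%; inconclusive = mean reaches 80% but some replicate falls short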;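 note: 0% = neutral control wells and 100% = parthenolide positive control wells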
esBAF inh = blocks esBAF chromatin remodeling in mouse ES cells; Bmi1-luciferase knock-in reporter, 24 h; 100% = twice the neutral-well signal; reporter increase, % at 12.5 µM; hit rate 2% among 350,000; AID 602393; in the data active = activation above about 40%; inconclusive = no clear call, values can overlap the other calls;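 note: 0% = median of the plate's neutral control wells and 100% = double that signal; a rise in the Bmi1 reporter signal indicates esBAF inhibition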
Wnt act = Wnt/beta-catenin pathway activation; activation, % at 9.35 µM; hit rate 1.2% among 300,000; Wnt/beta-catenin reporter cell assay, activator, plate reader; in the data active = activation above about 30%, passing the limit was not always enough; inconclusive = no clear call, values can overlap the other calls;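 note: 0% = neutral control wells and 100% = positive control wells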
Xi reactivation = X-chromosome reactivation activator | XiGFP mouse fibroblasts, % GFP-positive cells imaging, 3 d; cells co-treated with 5-aza-dC sensitizer; scaled so ellipticine positive control = 100% | activation, % at 7.58 µM | hit rate 0.055% among 360,000;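 active = mean normalized replicate activation at least 10% and every replicate at or above 10%; inconclusive = only one of the two criteria met; inactive = mean below 10% and not all replicates reach 10%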;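 note: 0% = median of on-plate neutral control wells and 100% = ellipticine 6 µM median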
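Assay system – SV40-immortalized XiGFP fibroblast cells, line 68-5-11 · Buffer or medium – DMEM supplemented with 5-aza-dC as sensitizing agent · Dosing – one concentration, pinned · Benchmarks – positive control ellipticine, 6 µM final · Times – 3 days compound exposure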
NSD2 HMT inh = NSD2 (human) methyltransferase inhibition | O96028 | NSD2 peptide methylation, AlphaScreen, 120 min | inhibition, % at 12.5 µM | hit rate 0.54% among 310,000; in the data active = inhibition above about 50%
CASP6 VEID inh = inhibitors of human caspase-6 | P55212 | purified caspase-6, Z-VEID-R110 cleavage fluorescence | inhibition, % at 12.5 µM | hit rate 0.53% among 350,000 | AID 686996;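 active = mean inhibition across replicates at least about 35%, with every replicate also reaching that limit, limit read from the data; inconclusive = only one of the two criteria met; inactive = neither criterion met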;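 note: 0% = median of neutral control wells and 100% = no fluorescence left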
Target sequence (P55212 24-179 limits assumed): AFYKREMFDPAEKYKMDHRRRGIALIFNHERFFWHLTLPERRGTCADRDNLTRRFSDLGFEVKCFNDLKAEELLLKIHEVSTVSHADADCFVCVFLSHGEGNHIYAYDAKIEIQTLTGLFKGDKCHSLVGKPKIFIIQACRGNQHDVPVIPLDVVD
Target sequence (P55212 194-293 limits assumed): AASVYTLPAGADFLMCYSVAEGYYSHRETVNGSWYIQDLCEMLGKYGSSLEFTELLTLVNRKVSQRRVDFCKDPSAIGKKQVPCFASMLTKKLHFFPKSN
The depositor's hits bear a star; u = inconclusive; x = no result given.

SMILES	MITF act	esBAF inh	Wnt act	Xi reactivation	NSD2 HMT inh	CASP6 VEID inh
CN(C)C(=O)CNc1ccn2nc(-c3cccc(OCCN4CCOCC4)c3)cc2n1	x	2	-1	0	0	-2
CC(=O)NCCNc1nc2cc(-c3ccc(C)cc3)sc2c(=O)n1C	x	54*	5	0	-1	2
O=c1cc(-c2ccccc2)oc2cccc(O)c12	21	45*	-1	x	x	-4
O=c1[nH]c2ccccc2nc1-c1cccs1	x	68*	43*	x	2	x
CN(C[C@@H]1N[C@H](CO)[C@@H]1c1ccc(C#CCC2CCCC2)cc1)S(C)(=O)=O	x	x	x	0	x	1
O=C(C[C@H]1CC[C@H]2[C@@H](COC[C@H](O)CN2C(=O)Nc2ccc(F)cc2)O1)NCCCN1CCOCC1	x	2	x	0	x	-1
O/N=C\c1ccc(-c2ccccc2)o1	37	55*	0	0	0	0
CCCCCCn1c(CN2CCN(C(=O)c3ccco3)CC2)nc2c1c(=O)n(C)c(=O)n2C	x	4	-4	0	x	2
COc1ccc(CN2C[C@@H](C)[C@H](OC)CN(C)C(=O)c3ccc(NC(=O)c4nc5ccccc5s4)cc3OC[C@@H]2C)cc1	x	33	x	1	x	2
Cc1ccc(S(=O)(=O)Nc2ccc3c(c2)C(=O)N([C@@H](C)CO)C[C@@H](C)[C@@H](CN(C)Cc2ccc(Cl)c(Cl)c2)OCCCC[C@@H](C)O3)cc1	x	-2	x	0	x	1
CCOC(=O)c1ccc(N=C2NC(=O)CS2)cc1	-3	3	x	x	0	x
Cn1c(NC(=O)C[n+]2cc(-c3ccc(F)cc3)n3c2CCC3)cc(=O)n(C)c1=O	11	-5	x	0	-7	x
O=C(N/N=C/c1ccc(Br)s1)c1ccc([N+](=O)[O-])cc1	-3	-1	-2	97*	-4	-3
Nc1c(C(=O)N/N=C/c2cccnc2)oc2nc(-c3ccco3)cc(-c3ccco3)c12	x	x	0	0	8	89*
CC(=O)c1sc(N/N=C\c2ccc(Br)cc2)nc1C	119*	x	14	0	-4	x
COc1ccc(NC(=O)Nc2ccc(OC)cc2)cc1	62	60*	x	x	-1	x
COc1ccc(/C=N/N=C2/SCC(=O)N2Cc2ccccc2)cc1	x	x	56*	0	-1	-2
Cc1nn(-c2ccccc2)c(N)c1N=Nc1ccc(Cl)cc1	23	80*	-3	0	6	3
Cc1ccc(C2=NN3C(C(=O)c4ccccc4)Oc4ccccc4C3C2)cc1 (centres undefined)	x	68*	43*	x	-6	x
CC(=O)NC1C(=O)N(CCN2CCOCC2)c2ccc(F)cc21 (centres undefined)	-5	x	2	0	-4	52*
CCC(=O)N1C[C@@H](C)[C@@H](OC)CN(C)C(=O)c2ccc(NC(=O)c3cnccn3)cc2OC[C@@H]1C	x	-3	x	0	x	4
COc1ccc(C2N(C(C)=O)CCN2S(=O)(=O)c2ccc(C)cc2)cc1 (centres undefined)	1	-3	2	0	17	3
CCOC(=O)c1sc(NC(=O)c2ccc(C)o2)nc1C	11	62*	x	x	0	x
CC(=O)Nc1cc2c(cc1Br)-c1ccccc1C2	9	56*	0	0	0	3
COC(=O)c1ccc(NC(=O)Cc2ccccc2)cc1	x	x	39*	x	x	x
SMILES	MITF act	esBAF inh	Wnt act	Xi reactivation	NSD2 HMT inh	CASP6 VEID inh
Cc1nnc(N2C(=O)c3cccc4c([N+](=O)[O-])ccc(c34)C2=O)s1	-10	-1	-2	27*	30	1
O=C(c1cccc(-c2nnc(-c3ccccc3)o2)c1)N1CCCCCC1	65	33	x	x	-2	x
C[C@@H]1CN([C@@H](C)CO)C(=O)c2cccc(NS(=O)(=O)c3ccccc3)c2O[C@@H]1CN(C)Cc1ccc(C(F)(F)F)cc1	x	2	x	0	x	2
CCOC(=O)C1CCN(Cc2nc3ccc([N+](=O)[O-])cc3c(=O)n2-c2ccc(OC)cc2OC)CC1	-1	48*	13	0	-7	4
O=C(Nc1nccs1)c1ccc(Cl)c(S(=O)(=O)N2CCCCC2)c1	3	42*	x	x	1	x
O=C(NCCNCc1ccccc1)c1ccco1	-7	13	-3	0	3	64*
NS(=O)(=O)c1ccc(CCNC(=O)c2ccccc2Cc2ccccc2)cc1	-6	1	31*	0	-2	2
CC(=O)N/C(N)=N/c1nc(=O)c2ccccc2s1	x	x	29	u	-2	0
